Test results published in ChEMBL document CHEMBL1142933, “Rational design of novel, potent small molecule pan-selectin antagonists” (J Med Chem, 2007).

Columns and labels:
E-selectin = molecular target: T1, E-selectin (Homo sapiens, UniProt P16581); assay: Inhibition of human E-selectin after 2 hrs
T1 sequence (P16581 whole entry): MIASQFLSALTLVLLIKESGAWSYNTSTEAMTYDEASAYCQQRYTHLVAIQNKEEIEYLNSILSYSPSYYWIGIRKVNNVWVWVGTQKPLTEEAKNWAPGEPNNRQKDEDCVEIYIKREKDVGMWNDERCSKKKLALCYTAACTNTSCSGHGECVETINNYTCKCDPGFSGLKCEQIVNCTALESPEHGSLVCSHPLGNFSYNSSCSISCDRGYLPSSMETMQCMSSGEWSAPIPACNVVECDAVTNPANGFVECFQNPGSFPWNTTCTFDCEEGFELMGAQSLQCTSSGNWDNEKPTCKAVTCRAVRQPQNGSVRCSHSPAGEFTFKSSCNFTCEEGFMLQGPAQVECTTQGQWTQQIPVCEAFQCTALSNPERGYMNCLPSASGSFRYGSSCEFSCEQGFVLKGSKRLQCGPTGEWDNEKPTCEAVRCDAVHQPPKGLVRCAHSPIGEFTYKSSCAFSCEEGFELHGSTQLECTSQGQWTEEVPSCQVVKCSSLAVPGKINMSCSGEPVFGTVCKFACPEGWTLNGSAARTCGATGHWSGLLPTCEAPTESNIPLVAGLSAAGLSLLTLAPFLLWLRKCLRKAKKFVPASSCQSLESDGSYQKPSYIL
In short: (§1)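 Biotinylated sLeX-tyrosine sulfate polyacrylamide complexed with streptavidin-peroxidase added with compound at varying concentrations (HEPES pH 7.4, 1 mM CaCl2, 1% DMSO), 2 h 37 °C. TMB read-out, OD 450 vs 620 nm.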

P-selectin = molecular target: T2, P-selectin (Homo sapiens, UniProt P16109); assay: Inhibition of human P-selectin after 2 hrs; in short: as §1
T2 sequence (P16109 whole entry): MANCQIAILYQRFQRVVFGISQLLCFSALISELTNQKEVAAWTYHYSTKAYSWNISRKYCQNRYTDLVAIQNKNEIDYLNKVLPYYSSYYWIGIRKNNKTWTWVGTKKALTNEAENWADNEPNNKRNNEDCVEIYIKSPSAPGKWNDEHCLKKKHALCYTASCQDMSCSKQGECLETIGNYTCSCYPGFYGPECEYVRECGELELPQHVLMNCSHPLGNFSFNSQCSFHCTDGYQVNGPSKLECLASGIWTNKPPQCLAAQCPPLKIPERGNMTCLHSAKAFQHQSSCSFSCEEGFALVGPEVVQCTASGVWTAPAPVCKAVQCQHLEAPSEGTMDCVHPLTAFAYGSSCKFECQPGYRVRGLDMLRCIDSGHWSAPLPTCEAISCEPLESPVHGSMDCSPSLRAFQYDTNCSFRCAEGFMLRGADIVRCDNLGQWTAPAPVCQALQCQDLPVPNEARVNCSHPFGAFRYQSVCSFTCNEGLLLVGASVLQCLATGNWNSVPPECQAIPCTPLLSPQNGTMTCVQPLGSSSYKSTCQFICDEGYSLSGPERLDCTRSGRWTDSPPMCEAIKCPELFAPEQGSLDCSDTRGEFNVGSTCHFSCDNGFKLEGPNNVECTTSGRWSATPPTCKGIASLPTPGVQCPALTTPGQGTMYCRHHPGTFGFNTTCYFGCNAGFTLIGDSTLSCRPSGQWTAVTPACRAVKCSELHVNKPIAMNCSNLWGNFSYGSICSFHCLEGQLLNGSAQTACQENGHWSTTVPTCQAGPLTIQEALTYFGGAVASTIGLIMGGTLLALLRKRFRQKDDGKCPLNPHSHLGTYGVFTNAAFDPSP

L-selectin = molecular target: T3, L-selectin (Homo sapiens, UniProt P14151); assay: Inhibition of human L-selectin after 2 hrs; in short: as §1
T3 sequence (P14151 whole entry): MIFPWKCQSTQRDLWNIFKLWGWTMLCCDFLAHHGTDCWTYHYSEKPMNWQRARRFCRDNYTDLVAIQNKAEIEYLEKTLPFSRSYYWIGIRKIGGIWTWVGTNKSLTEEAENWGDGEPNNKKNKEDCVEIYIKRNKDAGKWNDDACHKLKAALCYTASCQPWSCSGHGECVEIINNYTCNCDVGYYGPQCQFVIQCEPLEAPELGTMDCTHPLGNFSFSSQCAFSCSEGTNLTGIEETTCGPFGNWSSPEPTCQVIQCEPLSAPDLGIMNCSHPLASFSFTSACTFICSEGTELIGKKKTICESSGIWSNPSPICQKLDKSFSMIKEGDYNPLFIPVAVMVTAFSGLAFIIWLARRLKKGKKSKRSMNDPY

HL-60 [1] = assay: Inhibition of attachment of HL60 cells to P-selectin at 109 uM after 5 mins; type: functional; conditions: Homo sapiens, HL-60, 5 min
In short: (§2)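 Dishes coated with E- or P-selectin/Fc chimera, blocked with BSA, mounted in a parallel flow chamber run recirculating; HL-60 cells at 2.4 million/mL final. Mean inhibition as % of vehicle control from mean cells/field of at least two independent experiments.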

HL-60 [2] = assay: Inhibition of attachment of HL60 cells to E-selectin at 109 uM after 5 mins; type: functional; conditions: Homo sapiens, HL-60, 5 min
In short: as §2, with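 “final. Cells attached after 5 min continuous flow at calculated shear 1 dyn/cm², with 109 µM compound or DMSO vehicle, counted in five low power fields.” for “final.”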

IC50 (E-selectin) | IC50 (P-selectin) | IC50 (L-selectin) | SMILES | inhibition at 109 µM (HL-60 [1]) | inhibition at 109 µM (HL-60 [2])
114 µM | 212 µM | 244 µM | O=C(O)Cc1ccc(-c2ccccc2NC(=O)c2ccccc2-c2cc(O)c(O)c(O)c2)s1 | 25% | –
57.2 µM | 3.4 µM | 4.3 µM | O=C(O)Cc1ccc(-c2ccccc2NC(=O)/C=C/c2ccc(O)c(O)c2O)s1 | 56% | –
– | – | > 500 µM | O=C(O)Cc1cccc(-c2cc(CCCCCCc3ccc(O[C@H]4O[C@H](CO)[C@@H](O)[C@H](O)[C@@H]4O)c(-c4cccc(CC(=O)O)c4)c3)ccc2O[C@H]2O[C@H](CO)[C@@H](O)[C@H](O)[C@@H]2O)c1 [BIMOSIAMOSE] | 50% | 28%
– | – | – | O=C(CCc1cc(O)c(O)c(O)c1)NCc1ccc(C(=O)O)cc1 | 21% | 21%
– | – | – | O=C(O)Cc1ccc(-c2ccccc2NC(=O)c2cccc(-c3ccc(O)c(O)c3O)c2)s1 | 55% | 61%
– | – | – | O=C(O)Cc1cccc(-c2ccccc2NC(=O)Cc2cc(O)c(O)c(O)c2)c1 | 22% | 18%
48 µM | 1.1 µM | 1.6 µM | O=C(O)Cc1ccc(-c2ccccc2NC(=O)c2ccc(-c3ccc(O)c(O)c3O)cc2)s1 | 58% | 33%
3.3 µM | 2.4 µM | 3.1 µM | O=C(O)Cc1ccc(-c2ccccc2NC(=O)Cc2cc(O)c(O)c(O)c2)s1 | 11% | 35%
> 500 µM | 21.8 µM | 37.6 µM | O=C(O)Cc1ccc(-c2ccccc2NC(=O)c2cccc(-c3cc(O)c(O)c(O)c3)c2)s1 | 45% | 32%
> 500 µM | 3.6 µM | 9.7 µM | O=C(O)Cc1ccc(-c2ccccc2NC(=O)Cc2cccc(-c3ccc(O)c(O)c3O)c2)s1 | 58% | –
> 500 µM | 24.8 µM | 41.7 µM | O=C(O)Cc1ccc(-c2ccccc2NC(=O)CCCc2ccc(O)c(O)c2O)s1 | 47% | 26%
3.1 µM | 3.4 µM | 5.7 µM | O=C(CCc1cc(O)c(O)c(O)c1)N[C@H]1CC[C@H](C(=O)O)CC1 | – | –
134 µM | > 4000 µM | > 4000 µM | CC(=O)N[C@H]1[C@H]([C@H](O)[C@H](O)CO)O[C@@](O[C@H]2[C@@H](O)[C@@H](CO)O[C@@H](O[C@@H]([C@H](O[C@@H]3O[C@@H](C)[C@@H](O)[C@@H](O)[C@@H]3O)[C@H](C=O)NC(C)=O)[C@H](O)CO)[C@@H]2O)(C(=O)O)C[C@@H]1O [SIALYL LEWIS X] | – | 32%
15.7 µM | 0.74 µM | 1.1 µM | O=C(O)Cc1ccc(-c2cccc(NC(=O)c3cccc(-c4ccc(O)c(O)c4O)c3)c2)s1 | 93% | 58%
> 500 µM | – | – | O=C(O)Cc1ccc(-c2ccccc2NC(=O)Cc2ccc(O)c(O)c2O)s1 | – | 26%
> 500 µM | – | 15.2 µM | O=C(O)c1ccc(O)c(O)c1O | – | –
> 500 µM | 42.8 µM | 64.5 µM | Cc1ccc(C(=O)O)cc1NC(=O)Cc1cc(O)c(O)c(O)c1 | 24% | 22%

IC50 (E-selectin) | IC50 (P-selectin) | IC50 (L-selectin) | SMILES | inhibition at 109 µM (HL-60 [1]) | inhibition at 109 µM (HL-60 [2])
31.7 µM | 31.8 µM | 38.5 µM | Cc1cc(O)c(O)c(O)c1 | – | –
> 500 µM | 57.2 µM | 154 µM | O=C(O)Cc1cccc(-c2ccccc2NC(=O)CCCNC(=O)c2cc(O)c(O)c(O)c2)c1 | – | 29%
48.6 µM | 19.5 µM | 21.3 µM | O=C(O)Cc1ccc(-c2ccccc2NC(=O)/C=C/c2cc(O)c(O)c(O)c2)s1 | 23% | 28%
> 500 µM | 28.6 µM | 85.8 µM | O=C(O)Cc1ccc(-c2ccccc2NC(=O)CCc2ccc(O)c(O)c2O)s1 | – | –
52.4 µM | 53.9 µM | 105 µM | O=C(O)Cc1ccc(-c2ccccc2NC(=O)CCCc2cc(O)c(O)c(O)c2)s1 | – | –
41.9 µM | 10.2 µM | 13.6 µM | O=C(O)Cc1ccc(-c2ccccc2NC(=O)CCc2cc(O)c(O)c(O)c2)s1 | 11% | 35%
> 500 µM | > 500 µM | > 500 µM | O=C(O)Cc1cccc(-c2ccccc2O[C@H]2O[C@H](CO)[C@@H](O)[C@H](O)[C@@H]2O)c1 | – | 34%
85.4 µM | 43.2 µM | 64.9 µM | O=C(O)Cc1cccc(-c2ccccc2NC(=O)CCc2cc(O)c(O)c(O)c2)c1 | 22% | 20%
61.4 µM | 1.2 µM | 1.6 µM | O=C(Nc1ccccc1-c1ccc(C(=O)O)s1)c1cccc(-c2ccc(O)c(O)c2O)c1 | 98% | 53%
> 500 µM | 0.87 µM | 1.5 µM | O=C(O)Cc1cccc(-c2ccccc2OC(=O)c2cc(O)c(O)c(O)c2)c1 | 35% | 16%
18.7 µM | 19.6 µM | 46.6 µM | O=C(CCc1cc(O)c(O)c(O)c1)Nc1cccc(C(=O)O)c1 | – | –
– | – | – | O=C(O)Cc1cccc(NC(=O)CCc2cc(O)c(O)c(O)c2)c1 | – | 19%
– | – | – | O=C(Cc1cc(O)c(O)c(O)c1)NCc1ccc(C(=O)O)cc1 | 20% | 16%
9.7 µM | 0.57 µM | 0.79 µM | O=C(O)Cc1ccc(-c2ccc(NC(=O)c3cccc(-c4ccc(O)c(O)c4O)c3)cc2)s1 | 83% | 47%
– | – | > 500 µM | O=C(O)Cc1cccc(NC(=O)Cc2cc(O)c(O)c(O)c2)c1 | – | 27%
– | > 500 µM | > 500 µM | Cc1c(NC(=O)Cc2cc(O)c(O)c(O)c2)cccc1C(=O)O | – | 19%
– | 2.9 µM | 4.2 µM | Cc1ccc(C(=O)O)cc1NC(=O)CCc1cc(O)c(O)c(O)c1 | – | –

SMILES | IC50 (E-selectin) | IC50 (P-selectin) | IC50 (L-selectin) | inhibition at 109 µM (HL-60 [1]) | inhibition at 109 µM (HL-60 [2])
O=C(O)c1cc(O)c(O)c(O)c1 [GALLIC ACID] | > 500 µM | 19.1 µM | 27.6 µM | – | –
